pIC50: −log10 of the molar value.
Tests used:
[1] = target: Nucleic Acid; experiment: Inhibitory activity against Z-Taq DNA polymerase; format: nucleic-acid assay, Thermus aquaticus
In short: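 Z-Taq amplification in 1× Z-Taq buffer, 3 mM Mg2+, 0.2 mM each dNTP, with various nonnatural triphosphate concentrations. Cycling: 95 °C 5 min; 25 cycles of 95 °C 30 s, 50 °C 30 s, 72 °C 30 s; final 72 °C 5 min. Phosphorimager quantitation of product bands; IC50 as 50% inhibition concentration; mean of two independent experiments.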

[2] = target: Pyrobest DNA polymerase (Pyrococcus sp.); experiment: Inhibitory activity against Pyrobest DNA polymerase.
[3] = Inhibitory activity against Ex Taq DNA polymerase; format: nucleic-acid assay, Thermus aquaticus
In short: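 PCR inhibition assay in 1× Ex Taq buffer, 2 mM Mg2+, 0.2 mM each dNTP, with various concentrations of nonnatural triphosphate added. Cycling: 95 °C 5 min; 30 cycles of 95 °C 30 s, 50 °C 30 s, 72 °C 60 s; final 72 °C 5 min. Product bands quantified by phosphorimager; IC50 taken as concentration giving 50% inhibition of amplification; mean of two independent experiments.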

[4] = target: Nucleic Acid; experiment: Inhibitory activity against Pfu DNA polymerase.; format: nucleic-acid assay, Pyrococcus furiosus
In short: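 Native Pfu polymerase (Pyrococcus furiosus) in native Pfu buffer, 2 mM Mg2+, 0.2 mM each dNTP, with various concentrations of nonnatural triphosphate. Cycling: 95 °C 5 min; 30 cycles of 95 °C 30 s, 50 °C 30 s, 72 °C 60 s; final 72 °C 5 min. PCR bands quantified by phosphorimager; IC50 at 50% inhibition; average of two independent runs.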

[5] = target: Nucleic Acid; experiment: Inhibitory activity against LA-Taq DNA polymerase; format: nucleic-acid assay, Thermus aquaticus
In short: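 LA-Taq PCR in 1× LA-Taq buffer with 2.5 mM Mg2+ and 0.2 mM each dNTP, plus graded levels of nonnatural triphosphate. Cycling: 95 °C 5 min; 30 cycles of 95 °C 30 s, 50 °C 30 s, 72 °C 60 s; final 72 °C 5 min. Amplified bands measured by phosphorimager; concentration for 50% inhibition determined; two independent experiments averaged.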

Structure (SMILES)	pIC50 [1]	pIC50 [2]	pIC50 [3]	pIC50 [4]	pIC50 [5]
O=P(O)(O)OP(=O)(O)OP(=O)(O)OCC1O[C@@H](c2ccccc2)CC1O (stereo not given in full)	< 1.80	< 1.80	< 1.80	< 1.80	< 1.80
O=P(O)(O)OP(=O)(O)OP(=O)(O)OCC1O[C@@H](c2ccccc2O)CC1O (stereo not given in full)	2.51	2.85	2.77	3.10	2.62
O=P(O)(O)OP(=O)(O)OP(=O)(O)OCC1O[C@@H](c2ccc(O)c(O)c2)CC1O (stereo not given in full)	3.52	3.30	4.52	3.70	3.15
O=P(O)(O)OP(=O)(O)OP(=O)(O)OCC1O[C@@H](c2cccc(O)c2)CC1O (stereo not given in full)	2.21	2.57	2.72	3.05	2.51
O=P(O)(O)OP(=O)(O)OP(=O)(O)OCC1O[C@@H](c2ccc(O)cc2)CC1O (stereo not given in full)	2.43	2.82	2.80	3.05	2.43

Source: ChEMBL document CHEMBL1135681, “Syntheses and structure-activity relationships of nonnatural beta-C-nucleoside 5'-triphosphates bearing an aromatic nucleobase with phenolic hydroxy groups: inhibitory activities against DNA polymerases” (J Med Chem, 2002)
